Assay results reported in ChEMBL document CHEMBL2040794, “Synthesis and structure-activity analysis of new phosphonium salts with potent activity against African trypanosomes” (J Med Chem, 2012).

How the values were obtained:
[1] = tested on: Trypanosoma brucei brucei; assay: Antitrypanosomal activity against diminazene-, pentamidine-, and melaminophenyl arsenical-resistant HAPT1-deficient Trypanosoma brucei brucei B48 after 3 days by alamar blue assay; assay type: functional, organism-based; details: Trypanosoma brucei, B48, 72 h
Procedure, shortened: (§1)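 Bloodstream-form T. b. brucei (wild-type s427; TbAT1-KO, made from s427 by TbAT1 deletion; B48, selected from TbAT1-KO in vitro on pentamidine, lacking functional HAPT1). Cells were exposed to compound for 48 h, then resazurin (Alamar blue) was added for a further 24 h. A single fluorescence reading gave EC50.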

[2] = tested on: Trypanosoma brucei brucei; assay: Antitrypanosomal activity against diminazene aceturate-resistant TbAT1 gene-deficient Trypanosoma brucei brucei AT1-KO after 3 days by alamar blue assay; assay type: functional, organism-based; details: Trypanosoma brucei, AT1-KO, 72 h; procedure, shortened: as §1
[3] = tested on: Trypanosoma brucei rhodesiense; assay: Antitrypanosomal activity against Trypanosoma brucei rhodesiense STIB900 infected in rat L6 cells after 72 hrs by alamar blue assay; assay type: functional, organism-based; details: Trypanosoma brucei, STIB900, 72 h
[4] = tested on: Trypanosoma brucei brucei; assay: Resistance factor, ratio of EC50 for diminazene-, pentamidine-, and melaminophenyl arsenical-resistant HAPT1-deficient Trypanosoma brucei brucei B48 to EC50 for wild type Trypanosoma brucei brucei Lister 427; assay type: functional
Procedure, shortened: (§2)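 Resistance factor is the EC50 in the resistant line (TbAT1-KO or B48) divided by the EC50 in wild-type s427. […] Resistant and wild-type EC50s were compared by Student t-test.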

[5] = Selectivity index, ratio of EC50 for human HEK cells to EC50 for wild type Trypanosoma brucei brucei Lister 427; assay type: toxicity, cell-based, HEK293; details: for selectivity ratio: HEK cells, read-out: Ratio EC50
Procedure, shortened: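 Ratio of EC₅₀ in HEK cells to EC₅₀ in wild-type T. b. brucei s427, both from resazurin assays.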

[6] = tested on: L6; assay: Cytotoxicity against rat L6 cells after 72 hrs by alamar blue assay; assay type: cell-based; details: Rattus norvegicus, L6, 72 h
[7] = tested on: Trypanosoma brucei brucei; assay: Resistance factor, ratio of EC50 for diminazene aceturate-resistant TbAT1 gene-deficient Trypanosoma brucei brucei AT1-KO to EC50 for wild type Trypanosoma brucei brucei Lister 427; assay type: functional; procedure, shortened: as §2
[8] = Selectivity index, ratio of EC50 for rat L6 cells to EC50 for Trypanosoma brucei rhodesiense STIB900; assay type: toxicity, cell-based; details: L6 cells, read-out: Ratio EC50
Procedure, shortened: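 Ratio of EC₅₀ in L6 cells to EC₅₀ against T. b. rhodesiense STIB900, both from Alamar blue assays.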

[9] = tested on: Trypanosoma brucei brucei; assay: Antitrypanosomal activity against wild type Trypanosoma brucei brucei Lister 427 after 3 days by alamar blue assay; assay type: functional, organism-based; procedure, shortened: as §1
[10] = Cytotoxicity against human HEK cells after 3 days by alamar blue assay; assay type: cell-based, HEK293
Procedure, shortened: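 Human embryonic kidney cells tested by resazurin (Alamar blue) assay: 48 h with compound, then 24 h more after dye addition, single reading; EC₅₀ derived.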

[11] = Trypanosoma brucei, Lister 427, 72 h

| Structure (SMILES) | EC50 [1] [nM] | EC50 [2] [nM] | EC50 [3] [nM] | Ratio EC50 [4] | selectivity ratio [5] | EC50 [6] [nM] | Ratio EC50 [7] | selectivity ratio [8] | EC50 [9, 11] [nM] | EC50 ([10]; Homo sapiens, HEK293, 72 h) [nM] | Ratio EC50 ([5]; hek293) | EC50 [9] [nM] | EC50 ([10]; hek293) [nM] |
| --- | --- | --- | --- | --- | --- | --- | --- | --- | --- | --- | --- | --- | --- |
| CCCCCC[P+](CCCCCC)(CCCCCC)Cc1ccc(C(=O)c2ccccc2)cc1.[Br-] | 22 | 8 | 103 | 1.9 | 1200 | 1610 | 0.7 | 15 | 11 | 13400 | – | – | – |
| Cc1ccc([P+](Cc2ccc(S(=O)(=O)c3ccc(C[P+](c4ccc(C)cc4)(c4ccc(C)cc4)c4ccc(C)cc4)cc3)cc2)(c2ccc(C)cc2)c2ccc(C)cc2)cc1.[Br-].[Br-] | 270 | 253 | 173 | 1.2 | > 1300 | 22000 | 1.1 | 127 | 230 | > 300000 | – | – | – |
| Cc1ccc([P+](Cc2ccc(C(=O)c3ccccc3)cc2)(c2ccc(C)cc2)c2ccc(C)cc2)cc1.[Br-] | 11 | 12 | 81 | 0.2 | 505 | 1350 | 0.2 | 16.7 | 64 | 32500 | – | – | – |
| Cc1cccc([P+](Cc2ccc(Oc3ccc(C[P+](c4cccc(C)c4)(c4cccc(C)c4)c4cccc(C)c4)cc3)cc2)(c2cccc(C)c2)c2cccc(C)c2)c1.[Br-].[Br-] | 88 | 43 | 488 | 1.5 | 792 | 942 | 0.7 | 1.9 | 57 | 45400 | – | – | – |
| Cc1ccc([P+](Cc2ccc(CCCc3ccc(C[P+](c4ccc(C)cc4)(c4ccc(C)cc4)c4ccc(C)cc4)cc3)cc2)(c2ccc(C)cc2)c2ccc(C)cc2)cc1.[Br-].[Br-] | 53 | 49 | 81 | 1.8 | – | 1800 | 1.7 | 22 | – | – | 897 | 29 | 25800 |
| COc1ccccc1[P+](Cc1ccc(C(=O)c2ccccc2)cc1)(c1ccccc1OC)c1ccccc1OC.[Br-] | 150 | 220 | 376 | 0.7 | 306 | 3970 | 1.1 | 10 | 210 | 63200 | – | – | – |
| COc1ccccc1[P+](Cc1ccc(C(=O)c2ccc(C[P+](c3ccccc3)(c3ccccc3OC)c3ccccc3OC)cc2)cc1)(c1ccccc1)c1ccccc1OC.[Br-].[Br-] | 190 | 320 | 230 | 0.8 | 438 | 6400 | 1.3 | 28 | 240 | 107000 | – | – | – |
| Cc1ccc([P+](CCc2ccc(CCc3ccc(CC[P+](c4ccc(C)cc4)(c4ccc(C)cc4)c4ccc(C)cc4)cc3)cc2)(c2ccc(C)cc2)c2ccc(C)cc2)cc1.[Cl-].[Cl-] | 89 | 94 | 27 | 0.7 | 103 | 1090 | 0.8 | 40.3 | 125 | 12800 | – | – | – |
| O=C(c1ccc(C[P+](c2ccc(Cl)cc2)(c2ccc(Cl)cc2)c2ccc(Cl)cc2)cc1)c1ccc(C[P+](c2ccc(Cl)cc2)(c2ccc(Cl)cc2)c2ccc(Cl)cc2)cc1.[Br-].[Br-] | 950 | 1370 | 410 | 1 | 67 | 7200 | 1.5 | 18 | 940 | 63000 | – | – | – |
| CCCCCCCC[P+](CCCCCCCC)(CCCCCCCC)Cc1ccc(C(=O)c2ccc(C[P+](CCCCCCCC)(CCCCCCCC)CCCCCCCC)cc2)cc1.[Br-].[Br-] | 45 | 61 | 220 | 1.1 | 639 | 1000 | 1.4 | 5 | 42 | 27000 | – | – | – |
| C[P+](C)(Cc1ccc(CCCc2ccc(C[P+](C)(C)c3ccccc3)cc2)cc1)c1ccccc1.[Br-].[Br-] | 1090 | 1370 | 1220 | 0.9 | > 230 | 59500 | 1.1 | 49 | 1270 | > 300000 | – | – | – |
| Cc1cccc([P+](Cc2ccc(Cc3ccc(C[P+](c4cccc(C)c4)(c4cccc(C)c4)c4cccc(C)c4)cc3)cc2)(c2cccc(C)c2)c2cccc(C)c2)c1.[Br-].[Br-] | 130 | 140 | 231 | 0.9 | 524 | 939 | 1 | 4 | 140 | 72600 | – | – | – |
| CC[P+](Cc1ccc(C(=O)c2ccc(C[P+](CC)(c3ccccc3)c3ccccc3)cc2)cc1)(c1ccccc1)c1ccccc1.[Br-].[Br-] | 1760 | 2100 | 554 | 1.8 | > 300 | > 113000 | 2.2 | > 204 | 970 | > 300000 | – | – | – |
| O=C(c1ccc(C[P+](c2ccccc2)(C2CCCCC2)C2CCCCC2)cc1)c1ccc(C[P+](c2ccccc2)(C2CCCCC2)C2CCCCC2)cc1.[Br-].[Br-] | 290 | 260 | 320 | 1.2 | > 1270 | 22900 | 1.1 | 72 | 240 | > 300000 | – | – | – |
| C[P+](C)(Cc1ccc(C(=O)c2ccccc2)cc1)c1ccccc1.[Br-] | 45800 | 46600 | 16900 | 1.1 | > 7 | > 241000 | 1.1 | – | 42700 | > 300000 | – | – | – |
| CC(C)C[P+](Cc1ccc(Oc2ccc(C[P+](CC(C)C)(CC(C)C)CC(C)C)cc2)cc1)(CC(C)C)CC(C)C.[Br-].[Br-] | 1060 | 800 | 1620 | 1.8 | > 507 | 51100 | 1.3 | – | 590 | > 300000 | – | – | – |
| CC[P+](CC)(Cc1ccc(C(=O)c2ccc(C[P+](CC)(CC)c3ccccc3)cc2)cc1)c1ccccc1.[Br-].[Br-] | 15200 | 17800 | 2900 | 1.8 | > 35 | > 128000 | 2.1 | – | 8590 | > 300000 | – | – | – |
| CC[P+](CC)(CC)Cc1ccc(Oc2ccc(C[P+](CC)(CC)CC)cc2)cc1.[Br-].[Br-] | 36600 | 34900 | 31900 | 1 | > 8 | 102000 | 1 | – | 36500 | > 300000 | – | – | – |
